# Data reported in PubChem BioAssay.
# A number with no mark means an inactive call. Results filed as inconclusive are left out. Activity calls are given as the source filed them.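 How the source made its calls, unless noted: active means RAM network inhibition above 8.4% in each of two replicates, 3 SD over the compound average; inconclusive means above 8.4% inhibition in only one replicate; inactive means 8.4% inhibition or less in each replicate.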
# What was measured:
# [1] = S. cerevisiae growth inhibition in permissive medium (OD615), pilot counter-assay for S. cerevisiae lifespan shortening project, permissive growth control (AID 705;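 active means growth inhibition above 25% in both replicates, a cutoff set 3 SD above the mean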); settings: OD615, 24 h, at 10 µM, hits give high values
# Outline: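 System: S. cerevisiae with engineered DeaD lifespan system / Measured by: absorbance (optical density) at 615 nm / Read-out: reduction in yeast growth (OD615) / Times: 4 h cell pre-growth, 24 h exposure at 30 °C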
# [2] = S. cerevisiae growth inhibition in restrictive medium, OD615, pilot screen, restrictive growth control, yeast lifespan reduction project (AID 706;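 active means growth inhibition above a set limit, 3 SD over mean compound inhibition, in both replicates, cut at about 43% in these data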;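 further: modified DeaD lifespan yeast strain shifted to restrictive glucose medium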); settings: OD615, 48 h, at 10 µM, hits give high values
# Outline: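 System: Engineered S. cerevisiae DeaD strain | Buffer or medium: Glucose-based CSMM-D restrictive medium | Schedule: 4 h pre-incubation, 48 h exposure at 30 °C | Technique: Optical density at 615 nm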
# [3] = doxorubicin toxicity protection in MRP-1 cells – H69AR cells, CellTiter-Glo, duplicate, MRP-1 activator project, pilot screen (AID 807;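 active means viability increase at or above a cutoff of the median across tested compounds plus 3 SD, cut at about 8.5% in these data, passing the limit was not always enough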;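 further: compound pretreatment 18-22 h then 72 h combined with doxorubicin; 0% = doxorubicin alone and 100% = vehicle without doxorubicin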); settings: H69AR viability with doxorubicin, CellTiter-Glo luminescence; at 10 µM; hits give high values
# [4] = viability of HCT116 without oncogenic beta-catenin – human colon tumor cells, pilot screen (AID 823;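 active means cell viability at or below a set limit in both duplicate runs, the limit being the all-compound median minus 4 SD, cut at about 23% in these data, passing the limit was not always enough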;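 further: 0% = wells killed by 20 µM Hyamine and 100% = untreated DMSO cell wells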); settings: HCT116 beta-catenin knockout viability, CellTiter-Glo, 60 h; at 10 µM; hits give low values
# [5] = viability of PTEN-null HCT116 cells – cell-based, HCT116 clonal line, CellTiter-Glo, pilot screen (AID 824;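 active means viability at or below 27.92% in each of two runs, the all-compound median minus 4 SD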;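 further: 0% = 20 µM Hyamine control and 100% = vehicle cell control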); settings: HCT116 PTEN-deleted viability, 60 h, at 10 µM, hits give low values
# [6] = RAM pathway blockade in budding yeast – dse1pr::URA3 reporter, 5-FOA selection, pilot screen (AID 869;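 active means inhibition over a set limit, the all-compound mean plus 3 SD, in both replicate runs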;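 further: 0% = DMSO wells with no growth and 100% = 10 µM 1-NA-PP1 with full growth; RAM network block rescues cells from 5-FOA so hits raise OD615 growth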); settings: S. cerevisiae dse1pr::URA3 5-FOA growth, OD615, 2 d; at 10 µM; hits give high values; strain carries analog-sensitive mutant Cbk1 kinase
# [7] = RAM signaling pathway blockade in yeast – S. cerevisiae, Pdr1DBD-CYC8 efflux-inhibited sensitized strain, primary screen (AID 1298);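 further: 0% = DMSO untreated cells without growth and 100% = 10 µM 1-NA-PP1 full growth; higher means more yeast growth rescued from 5-FOA killing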; settings: S. cerevisiae cbk1-as DSE1-URA3 strain, 5-FOA growth OD615, 2 d; at 50 µM; hits give high values
SMILES,growth inhibition [1] [%],growth inhibition [2] [%],viability increase [3] [%],viability [4],viability [5] [%],inhibition [6] [%],RAM network inhibition [7] [%]
Cc1c(Br)cc(C(=O)NCCCN2CCOCC2)c(C)c1C,-0.405,-4.69,-3.23,94.8%,93.6,0.595,0.82
COc1ccc(-c2nnc(SCC(=O)NC(C)c3ccccc3)o2)cc1OC (configuration not stated),-1.92,-14.2,-1.24,106%,96,1.04,1.77
O=C(CCN1CCN(CCO)CC1)Nc1ccc(F)c(F)c1,-1.65,-3.58,-2.29,104%,101,0.265,2.01
COc1ccc(NC(=O)Nc2cccc(C)n2)cc1,6.65,21.5,-1.44,100%,88.4,0.5,3.92
Nn1c(SCc2nc3ccccc3[nH]2)nnc1-c1cccnc1,4.54,14.9,-2.44,90.2%,95.7,1.13,1.82
COc1ccc(CC(=O)Nc2c3c(nn2C(C)(C)C)CS(=O)C3)cc1 (configuration not stated),-13.6,-4.57,-0.14,109%,101,1.24,0.63
O=C(c1ccccc1)c1ccc(N2CCCC2)cc1,-1.86,7.65,-2.59,93%,96.4,1.23,1.03
CS(=O)(=O)Nc1ccc2c3c(cccc13)CC2,-15.4,-15.1,-1.25,97.7%,90.1,1.14,7.52
O=C(Nc1nccs1)C12CC3CC(C1)CC(C(=O)Nc1nccs1)(C3)C2,1.86,28.3,-2.85,75.3%,78.7,1.25,2.5
OCCCc1nc2ccccc2n1CCOc1ccccc1,-10.4,12.7,-0.86,88.5%,94.6,0.595,2.86
Cc1ccc(NC(=O)CSc2nnc(-c3ccncc3)n2N)cc1C,-4.62,-3.02,-2.83,97.8%,98.3,1.71,2.23
CC1CCCN(C(C(=O)Nc2ccc3c(c2)OCO3)c2ccccc2)C1 (configuration not stated),-8.14,5.27,-3.45,79.6%,79.4,1.85,1.67
COc1ccc(-c2nc(CS(=O)CC(=O)NC3CCCc4ccccc43)c(C)o2)cc1OC (configuration not stated),-8.29,3.54,-2.94,84.5%,90.9,1.64,8.66
COc1ccc(-c2nnc(SCC(=O)Nc3cc(F)ccc3C)o2)cc1,-4.83,4.39,1.69,101%,97.6,2.44,0.58
COc1cccc(-c2nc(CS(=O)(=O)CC(=O)N3CCN(C4CCCCC4)CC3)c(C)o2)c1,1.34,-1.93,-2.59,86.4%,100,0.41,3.35
Cc1cccc(-c2nc(CS(=O)CC(=O)NC3CCCC3)c(C)o2)c1 (configuration not stated),6.19,1.96,-3.32,94.5%,91.7,3.42,4.67
CCOC(=O)c1ccc(Nc2nnc(C(C)(C)C)c(=O)[nH]2)cc1,-18.6,-21.9,-7.93,49.6%,43.7,0.35,2.06
Cc1ccc(-c2nc(CSCC(=O)N3CCN(c4ccccn4)CC3)c(C)o2)cc1,-5.27,15.5,-2.65,20.3% (active),44.5,1.56,-0.57

SMILES,growth inhibition [1] [%],growth inhibition [2] [%],viability increase [3] [%],viability [4],viability [5] [%],inhibition [6] [%],RAM network inhibition [7] [%]
O=C(c1ccc(N2CCCCS2(=O)=O)cc1)N1CCN(c2ccc(N3CCOCC3)nn2)CC1,3.18,14.7,-0.03,105%,106,0.09,1.25
C=CCn1c(CSc2nc3ccccc3s2)nnc1SCC(=O)OCC,-1.57,27.4,-0.04,97.6%,101,-0.335,9.66
Cc1ccc2c(c1)NCC(C(=O)NCc1ccccc1)O2 (configuration not stated),-10.4,2.51,0.49,103%,88.6,1.46,0.25
CCOc1ccc(-c2nc(CSCC(=O)N3CCN(C(=O)c4ccco4)CC3)c(C)o2)cc1,-0.515,26,-2.43,81.9%,90.4,0.525,10.9
O=C(NC1CCS(=O)(=O)C1)C1CCCCN1S(=O)(=O)c1ccc(Cl)cc1 (configuration not stated),-5.22,-3.24,-1.52,95%,90.8,1.53,2.19
CCCCS(=O)CC(COc1ccc(Cl)cc1)OC(=O)c1ccccc1 (configuration not stated),-11.8,-9.18,3.23,76.1%,86.2,0.42,5.86
CCOc1ccc(Br)cc1/C=N/O,-17.4,-29.9,-1.73,80.3%,87.1,0.11,-0.16
O=S(=O)(c1ccccc1)N1CCN(C2CCN(Cc3ccccc3)CC2)CC1,-10.8,-0.305,-1.86,90.3%,94.4,0.155,2.72
CCn1c(CNC(=O)c2ccc(OC)cc2)nnc1SC,-3.98,3.58,-1.74,90.6%,91.9,1.44,4.37
CNC(=O)c1c(NC(=O)c2ccc(S(=O)(=O)N3CCOCC3)cc2)sc2c1CCC2,-0.09,-0.055,-0.97,95.9%,91.8,0.78,4.58
CC(CCc1ccco1)NC(=O)Cn1ncc2c(=O)oc3ccccc3c21 (configuration not stated),-15.7,-12.5,-3.03,105%,93.7,1.96,5.79
CCC(C)NC(=O)c1ccc(NC(=O)C2CCCO2)cc1 (configuration not stated),-6.02,-6.03,3.38,100%,100,4.56,1.78
Cn1c(=O)oc2cc(S(=O)(=O)N3CCCC3)ccc21,4.02,-7.37,-2.12,102%,97.2,0.645,0.66
COc1ccc(Nc2nnc(Cc3ccc(Cl)cc3)c(=O)[nH]2)c(OC)c1,-11.1,-13,1.86,100%,95.7,1.89,2.35
CCOC(=O)N1CCC(C(=O)Nc2ccc(OCC)cc2)CC1,5.44,-3.75,-1.27,88%,93.9,0.495,6.44
CCOC(=O)N1CCC(NC(=O)C2CCCN(Cc3nc(-c4cccc(Cl)c4)oc3C)C2)CC1 (configuration not stated),-13.4,-23.4,-5.39,40.4%,49.5,0.715,3.95
CN(C)c1nc(-c2ccccc2)c2cnn(Cc3ccccc3)c2n1,-12.5,-3.25,-4.48,83.8%,75.9,1.59,6.82
Cc1cc(OCC(=O)N(C)C)c2c(-c3ccccc3)cc(=O)oc2c1,-3.89,2.71,-3.03,97.4%,94.7,0.915,5.21
